Results pooled from the literature.
Compare with care: the assays were run in different laboratories.
Target: Serine/threonine-protein kinase PAK 4 (PAK4, Homo sapiens, UniProt O96013)

| SMILES | observed | action | technique | concentration | quantity | value |
| --- | --- | --- | --- | --- | --- | --- |
| CN(C(=O)c1ccccc1)c1cc(N(C)c2ccc3c(c2)CCc2ccc(C(=O)NCCN4CCOCC4)cc2C3=O)ccc1F | cell-free assay |  | competition with immobilised ligand | 1 µM | remaining binding | 83% |
| Cc1ccc(Nc2nccc(N(C)c3ccc4c(C)n(C)nc4c3)n2)cc1S(N)(=O)=O | enzyme activity | inhibitor |  | 0.3 µM | inhibition | -17% |
| N#CCCc1ccc2c(c1)-c1[nH]c3ccc([N+](=O)[O-])cc3c1CC(=O)N2 | cell-free assay |  |  | 0.5 µM | remaining signal | 86.4% |
| CNC(=O)c1cc(Oc2ccc(NC(=O)Nc3ccc(Cl)c(C(F)(F)F)c3)cc2)ccn1 | enzyme activity | inhibitor |  | 10 µM | inhibition | -9% |
| CSc1nc(C)c(-c2ccnc(Nc3ccc(N4CCOCC4)cc3)c2)[nH]1 | enzyme activity | inhibitor |  | 10 µM | inhibition | -3.9% |
| Cc1ccc(C(=O)NCc2ccsc2)cc1C#Cc1cn(C(C)C)c2ncnc(N)c12 | enzyme activity | inhibitor |  | 1 µM | activity vs control | 102% |
| c1ccc(N2CCN(Cc3nc4ccccc4[nH]3)CC2)nc1 | cell-free assay |  | competition with immobilised ligand | 1 µM | remaining binding | 93% |
| CC(C)(C)c1nc(-c2cccc(NS(=O)(=O)c3c(F)cccc3F)c2F)c(-c2ccnc(N)n2)s1 | enzyme activity | inhibitor | radiometric | 1 µM | remaining activity | 68% |
| Nc1nc(Nc2ccccc2)sc1C(=O)c1c(F)cccc1F | enzyme activity | inhibitor |  | 10 µM | remaining activity | 47% |
| CCN(CC)CCNC(=O)c1c(C)[nH]c(/C=C2\C(=O)Nc3ccc(F)cc32)c1C | enzyme activity | inhibitor |  | 1 µM | remaining activity | 82% |
| COc1cc(Nc2cnc(C#N)c(O[C@H](C)CN(C)C)n2)ncc1-c1cnn(C)c1 | enzyme activity | inhibitor | radiometric | 1 µM | remaining activity | 87% |
| NS(=O)(=O)c1cc(NC(=O)C2(c3ccccc3Cl)CC2)ccc1Oc1cccc(Cl)c1 | cell-free assay |  | competition with immobilised ligand | 1 µM | remaining binding | 74% |
| CC(C)(O)[C@H]1CC[C@H](Nc2ccc3ncc(-c4cccc(C(F)(F)F)c4)n3n2)CC1 | enzyme activity | inhibitor |  | 1 µM | remaining activity | 98% |
| CCCOc1ccc(OC)c(F)c1C(=O)c1ccc(C(=O)N[C@@H]2CNC[C@H]2NC(=O)c2ccc3[nH]ncc3c2)cc1 | enzyme activity | inhibitor |  | 10 µM | remaining activity | 90% |
| COc1cc(-c2cc(-c3ccc(N4CCNCC4)cc3)cnc2C)cc(OC)c1OC | enzyme activity | inhibitor |  | 0.1 µM | inhibition | 1% |
| CC/C(=N\NC(=O)NCc1cccc(O)c1)c1ccc(O)c(C)c1O | enzyme activity | inhibitor |  | 0.1 µM | inhibition | 10.6% |
| CCC(=O)N[C@H]1CC[C@@H](C(=O)N(C)c2ccc(-c3nc4ccccc4o3)cc2)C1 | cell-free assay |  | competition with immobilised ligand | 1 µM | remaining binding | 100% |

| SMILES | observed | action | technique | concentration | quantity | value |
| --- | --- | --- | --- | --- | --- | --- |
| Cc1[nH]c(/C=C2\C(=O)Nc3ccc(F)cc32)c(C)c1C(=O)N[C@H]1CCN(C(=O)N(C)C)C1 | enzyme activity | inhibitor |  | 1 µM | remaining activity | 105% |
| CN(c1ccnc(CNc2nc(Nc3ccc4c(c3)CC(=O)N4)ncc2C(F)(F)F)n1)S(C)(=O)=O | cell-free assay |  | competition with immobilised ligand | 1 µM | remaining binding | 52% |
| CS(=O)(=O)Nc1cccc(-c2csc(NC(=O)CSc3nc4nccnc4c(=O)n3CCc3ccccc3)n2)c1 | enzyme activity | inhibitor |  | 10 µM | inhibition | 4% |
| COc1cc(-c2cn(C3CCc4c(F)cccc4N(CC(F)(F)F)C3=O)nn2)ccc1-n1cnc(C)c1 (stereo not shown) | cell-free assay |  | competition with immobilised ligand | 1 µM | remaining binding | 99% |
| COc1cc2c(N3CCN(C(=O)Nc4ccc(OC(C)C)cc4)CC3)ncnc2cc1OCCCN1CCCCC1 | cell-free assay |  |  | 0.5 µM | remaining signal | 103% |
| CCN(CC)c1ccc(C2=NNC(=O)CC2C)cc1[N+](=O)[O-] (stereo not shown) | enzyme activity | inhibitor |  | 10 µM | remaining activity | 98% |
| Nc1ncnc2occ(-c3ccc(NC(=O)Nc4cc(C(F)(F)F)ccc4F)cc3)c12 | cell-free assay | inhibitor |  | 20 µM | remaining signal | 61% |
| COc1cc(/C=C/C(=O)CC(=O)/C=C/c2ccc(O)c(OC)c2)ccc1O | enzyme activity | inhibitor |  | 1 µM | activity vs control | 78% |
| Cc1sc(C(=O)NC2COC2)cc1-n1cc(NC(=O)Nc2c(F)cccc2Cl)cn1 | enzyme activity | inhibitor |  | 10 µM | remaining activity | 106% |
| CC(C)(C)C(=O)c1sc(NC2CCCCC2)nc1N | enzyme activity | inhibitor |  | 10 µM | remaining activity | 88% |
| FC(F)(F)Oc1cccc(-c2cnc3ccc(-c4ccncc4)nn23)c1 | enzyme activity | inhibitor | radiometric | 5 µM | activity vs control | 64% |
| FC(F)c1nc2ccccc2n1-c1nc(N2CCOCC2)nc(N2CCOCC2)n1 | enzyme activity | inhibitor |  | 10 µM | remaining activity | 92% |
| CCN(CC)CCNC(=O)c1c(C)[nH]c(/C=C2\C(=O)Nc3ccc(F)cc32)c1C | enzyme activity | inhibitor |  | 10 µM | inhibition | 55% |
| CSc1cccnc1N1CCN(Cc2nc3ccccc3[nH]2)CC1 | cell-free assay |  | competition with immobilised ligand | 1 µM | remaining binding | 100% |
| O=C1NC(=O)c2cc(Nc3ccc(F)cc3)c(Nc3ccc(F)cc3)cc21 | cell-free assay |  |  | 0.5 µM | remaining signal | 95.1% |
| Nc1cnc(N2CCc3cc(S(=O)(=O)Nc4c(F)cc(Cl)cc4F)cc(N4CCCC4=O)c32)nc1 | cell-free assay |  | competition with immobilised ligand | 1 µM | remaining binding | 89% |
| Cc1ccc(NC(=O)c2ccc(C)c(C(F)(F)F)c2)cc1C#Cc1nn(C2CCC(O)CC2)c2ncnc(N)c12 (stereo not shown) | cell-free assay |  |  | 10 µM | remaining signal | 88% |
